Results on 22 molecules are retold here after ChEMBL document CHEMBL4038338 (J Med Chem, 2017).

Each structure is given as a SMILES string. pKi: −log10 of the molar value. Active and inactive are the calls of the source. The calls are words filed in the database; no cut-off is given here.

Experiment [1] can be described thus: Selectivity ratio of Ki for human liver cathepsin L to Ki for human erythrocytes calpain-1.
For experiment [2], the species on record is Homo sapiens. In words: Selectivity ratio of Ki for recombinant human cathepsin S expressed in Escherichia coli to Ki for human erythrocytes calpain-1. An outline of the steps: (§1)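 Ki ratios from kinetic fluorescence assays. Cathepsins B (0.25 nM), L (1 nM), K (3 nM) and S (0.5 nM) in MES buffer at pH 6.0. All at room temperature; Ki by Cheng-Prusoff.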

The species named for experiment [3] is Homo sapiens. The experiment is described as follows: Selectivity ratio of Ki for recombinant human procathepsin K expressed in Escherichia coli to Ki for human erythrocytes calpain-1. An outline of the steps:
as §1

A short description of experiment [4]: Selectivity ratio of Ki for human liver cathepsin B to Ki for human erythrocytes calpain-1.
Experiment [5] is described as follows: Thiol reactivity using recombinant human full length 13C-labeled La antigen (100 to 324 residues) expressed in Escherichia coli BL21(DE3) by ALARM NMR.
Experiment [6] deals with T1, Calpain-1 catalytic subunit (Homo sapiens, UniProt P07384).
T1 sequence (P07384 whole entry): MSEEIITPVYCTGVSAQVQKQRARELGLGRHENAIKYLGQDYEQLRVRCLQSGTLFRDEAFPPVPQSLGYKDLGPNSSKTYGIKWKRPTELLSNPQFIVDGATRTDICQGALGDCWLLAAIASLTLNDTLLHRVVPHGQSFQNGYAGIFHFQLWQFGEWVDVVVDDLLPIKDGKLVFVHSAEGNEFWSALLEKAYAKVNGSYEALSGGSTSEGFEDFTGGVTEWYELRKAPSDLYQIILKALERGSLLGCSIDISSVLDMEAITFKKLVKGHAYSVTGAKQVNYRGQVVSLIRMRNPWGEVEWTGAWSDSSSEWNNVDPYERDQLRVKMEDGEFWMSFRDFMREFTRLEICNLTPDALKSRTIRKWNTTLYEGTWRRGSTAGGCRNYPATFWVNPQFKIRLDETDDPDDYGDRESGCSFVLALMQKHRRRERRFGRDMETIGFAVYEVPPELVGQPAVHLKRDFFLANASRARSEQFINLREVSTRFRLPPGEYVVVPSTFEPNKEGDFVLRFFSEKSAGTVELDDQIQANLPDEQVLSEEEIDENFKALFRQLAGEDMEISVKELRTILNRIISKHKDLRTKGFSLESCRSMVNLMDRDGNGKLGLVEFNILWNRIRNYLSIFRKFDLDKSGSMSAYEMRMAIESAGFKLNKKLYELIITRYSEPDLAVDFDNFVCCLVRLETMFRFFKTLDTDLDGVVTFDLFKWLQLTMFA
The experiment is described as follows: Inhibition of human erythrocytes calpain-1 using Suc-Leu-Tyr-AMC as substrate by kinetic fluorescence assay.

Experiment [7] deals with T2, Calpain-1 catalytic subunit (Homo sapiens) (UniProt P07384).
T2 sequence (whole entry): T1 sequence (P07384 whole entry)
In words: Inhibition of human erythrocytes calpain-1 using Suc-Leu-Tyr-AMC as substrate in presence of up to 10 mM glutathione by kinetic fluorescence assay.

As a reminder, the pKi is the Ki on a negative log10 scale, so that one unit is a factor of ten.

As for `NC(=O)C(=O)C(Cc1ccccc1)NC(=O)c1cccnc1-n1cc(-c2ccccc2)cn1` (stereo not drawn), the “Ratio Ki” value in experiment [1] is 12; in experiment [2] it was 14; in experiment [3], 1; in experiment [4] it was less than 1. Moreover, the Thiol reactivity result in experiment [5] is reported as “Metabolite not detected”. Moreover, the pKi in experiment [6] (read-out: Ki) was 7.68. The inhibition entry in experiment [7] is “Active”.
Regarding `NC(=O)C(=O)C(Cc1ccccc1)NC(=O)c1cccnc1-n1ccc(C2CCCCC2)n1` (stereo not drawn), the “Ratio Ki” value in experiment [1] turned out to be 33; in experiment [2] it was 92; in experiment [3], 10; in experiment [4], 9. Also, the Thiol reactivity entry in experiment [5] is “Metabolite not detected”. Also, the negative logarithm of the Ki (pKi) in experiment [6] (read-out: Ki) is 7.25. Also, the inhibition entry in experiment [7] was “Active”.
`NC(=O)C(=O)C(Cc1ccccc1)NC(=O)c1cccnc1-n1ccc(-c2ccc(CN3CCOCC3)cc2)n1` (stereo not drawn): the “Ratio Ki” value in experiment [1] was 5; in experiment [2] it was 240; in experiment [3], less than 1; in experiment [4], less than 1. For the same molecule, the Thiol reactivity entry in experiment [5] was “Metabolite not detected”. Further, the pKi in experiment [6] (read-out: Ki) is 7.39. Further, the inhibition result in experiment [7] was “Active”.
Consider `NC(=O)C(=O)C(Cc1ccccc1)NC(=O)c1cccnc1-n1ccc(-c2ccc(C(F)(F)F)cc2)n1` (stereo not drawn), for which the “Ratio Ki” value in experiment [1] was found to be 210; in experiment [2], 87; in experiment [3], 22; in experiment [4], 11. Moreover, in experiment [5], the Thiol reactivity result was “Metabolite not detected”. The pKi in experiment [6] (read-out: Ki) is 7.14. For the same molecule, the inhibition result in experiment [7] is “Active”.
Consider `NC(=O)C(=O)C(Cc1ccccc1)NC(=O)c1cccnc1-c1csc(-c2ccccc2)n1` (stereo not drawn), for which the “Ratio Ki” value was found to be 139 in experiment [1], 310 in experiment [2], 11 in experiment [3] and 39 in experiment [4]. Further, in experiment [5], the Thiol reactivity entry is given as “Metabolite not detected”. For the same molecule, the pKi in experiment [6] (read-out: Ki) was 7.42. Further, the inhibition entry in experiment [7] was “Active”.
As to `NC(=O)C(=O)C(Cc1ccccc1)NC(=O)c1cccnc1-n1cc2c(n1)CCCC2` (stereo not drawn), the “Ratio Ki” value in experiment [1] amounted to 45; in experiment [2], 10; in experiment [3], 2; in experiment [4], 2. Besides, the Thiol reactivity result in experiment [5] is recorded as “Metabolite not detected”. Also, in experiment [6] (read-out: Ki), the pKi is 7.00. In addition, the inhibition entry in experiment [7] is “Active”.
Take `CC(C)(C)c1ccn(-c2ncccc2C(=O)NC(Cc2ccccc2)C(=O)C(N)=O)n1` (stereo not drawn): the “Ratio Ki” value was found to be 10 in experiment [1], 56 in experiment [2], 24 in experiment [3] and 16 in experiment [4]. In experiment [5], the Thiol reactivity entry is on record as “Metabolite not detected”. In addition, the pKi in experiment [6] (read-out: Ki) is 7.09. The inhibition result in experiment [7] was “Active”.
Take `CCCCC(NC(=O)c1cccnc1-n1cc(-c2ccccc2)cn1)C(=O)C(N)=O` (stereo not drawn): the “Ratio Ki” value in experiment [1] was 4; in experiment [2], 2; in experiment [3], less than 1; in experiment [4], less than 1. Also, the Thiol reactivity entry in experiment [5] is given as “Metabolite not detected”. For the same molecule, the negative-log Ki (pKi) in experiment [6] (read-out: Ki) was 7.70. Besides, in experiment [7], the inhibition result is “Active”.
On to `NC(=O)C(=O)C(Cc1ccccc1)NC(=O)c1cccnc1-n1ccc(Cc2ccccc2)n1` (stereo not drawn), for which the “Ratio Ki” value was 50 in experiment [1], 75 in experiment [2], 9 in experiment [3] and 9 in experiment [4]. For the same molecule, the Thiol reactivity entry in experiment [5] is given as “Metabolite not detected”. Besides, in experiment [6] (read-out: Ki), the pKi was 7.42. Also, the inhibition entry in experiment [7] is “Active”.
With `CN1CCC(c2ccn(-c3ncccc3C(=O)NC(Cc3ccccc3)C(=O)C(N)=O)n2)CC1` (stereo not drawn), the “Ratio Ki” value in experiment [1] was 2; in experiment [2], 89; in experiment [3], 1; in experiment [4], 2. Also, in experiment [5], the Thiol reactivity entry is given as “Metabolite not detected”. The pKi in experiment [6] (read-out: Ki) was 6.84. Also, in experiment [7], the inhibition entry is “Active”.
Turning to `CCCCC(NC(=O)c1cccnc1-n1cnc(-c2ccccc2)c1)C(=O)C(N)=O` (stereo not drawn), the “Ratio Ki” value in experiment [1] was 22; in experiment [2], 22; in experiment [3], less than 1; in experiment [4] it was less than 1. In addition, the Thiol reactivity entry in experiment [5] is reported as “Metabolite not detected”. Further, the pKi in experiment [6] (read-out: Ki) was 7.42. For the same molecule, in experiment [7], the inhibition result was “Active”.
Regarding `CCCCC(NC(=O)c1cccnc1-n1ccc(-c2ccccc2)n1)C(=O)C(N)=O` (stereo not drawn), the “Ratio Ki” value in experiment [1] was 25; in experiment [2], 61; in experiment [3], 2; in experiment [4], 1. In addition, the Thiol reactivity result in experiment [5] is on record as “Metabolite not detected”. Also, the negative logarithm of the Ki (pKi) in experiment [6] (read-out: Ki) was 7.49. In addition, the inhibition entry in experiment [7] was “Active”.
As for `NC(=O)C(=O)C(Cc1ccccc1)NC(=O)c1cccnc1-n1cccn1` (stereo not drawn), the “Ratio Ki” value came to 20 in experiment [1], 21 in experiment [2], 3 in experiment [3] and 1 in experiment [4]. For the same molecule, the Thiol reactivity result in experiment [5] is on record as “Metabolite not detected”. The pKi in experiment [6] (read-out: Ki) is 6.79. For the same molecule, the inhibition result in experiment [7] is “Active”.
As to `NC(=O)C(=O)[C@H](Cc1ccccc1)NC(=O)c1cccnc1-n1ccc(-c2ccccc2)n1`, the pKi in experiment [6] (read-out: Ki(app)) was 8.00.
With `CCCCC(NC(=O)c1cccnc1-c1csc(-c2ccccc2)n1)C(=O)C(N)=O` (stereo not drawn), the “Ratio Ki” value is 13 in experiment [1], 27 in experiment [2], 1 in experiment [3] and 2 in experiment [4]. In addition, in experiment [5], the Thiol reactivity entry is recorded as “Metabolite not detected”. For the same molecule, the pKi in experiment [6] (read-out: Ki) is 6.91. In experiment [7], the inhibition entry is “Active”.
Regarding `NC(=O)C(=O)C(Cc1ccccc1)NC(=O)c1cccnc1-c1nc(-c2ccccc2)cs1` (stereo not drawn), the “Ratio Ki” value turned out to be 37 in experiment [1], 105 in experiment [2], 11 in experiment [3] and 10 in experiment [4]. Also, the Thiol reactivity entry in experiment [5] is on record as “Metabolite not detected”. In experiment [6] (read-out: Ki), the pKi is 6.63. Moreover, the inhibition result in experiment [7] is “Active”.
As for `NC(=O)C(=O)C(Cc1ccccc1)NC(=O)c1ccccc1-c1csc(-c2ccccc2)n1` (stereo not drawn), the “Ratio Ki” value was 116 in experiment [1], 186 in experiment [2], less than 1 in experiment [3] and 23 in experiment [4]. The Thiol reactivity result in experiment [5] was “Metabolite not detected”. For the same molecule, in experiment [6] (read-out: Ki), the negative logarithm of the Ki (pKi) is 7.09. Also, the inhibition result in experiment [7] was “Active”.
Turning to `NC(=O)C(=O)C(Cc1ccccc1)NC(=O)c1cccnc1-n1cnc(-c2ccccc2)c1` (stereo not drawn), the “Ratio Ki” value was 23 in experiment [1], 54 in experiment [2], less than 1 in experiment [3] and less than 1 in experiment [4]. Moreover, the Thiol reactivity entry in experiment [5] is reported as “Metabolite not detected”. In addition, the negative logarithm of the Ki (pKi) in experiment [6] (read-out: Ki) is 7.35. Further, in experiment [7], the inhibition entry was “Active”.
On to `COc1ccc(-c2ccn(-c3ncccc3C(=O)NC(Cc3ccccc3)C(=O)C(N)=O)n2)cc1` (stereo not drawn), for which the “Ratio Ki” value in experiment [1] was 81; in experiment [2], more than 500; in experiment [3] it was 17; in experiment [4], 11. In experiment [5], the Thiol reactivity result is given as “Metabolite not detected”. Moreover, in experiment [6] (read-out: Ki), the negative-log Ki (pKi) was 7.08. Besides, the inhibition entry in experiment [7] was “Active”.
On to `NC(=O)C(=O)C(Cc1ccccc1)NC(=O)c1cccnc1-n1ccc(C2CCOCC2)n1` (stereo not drawn), for which the “Ratio Ki” value in experiment [1] turned out to be 56; in experiment [2], 147; in experiment [3], 13; in experiment [4], 14. Also, the Thiol reactivity entry in experiment [5] is given as “Metabolite not detected”. For the same molecule, the pKi in experiment [6] (read-out: Ki) was 7.32. Further, the inhibition entry in experiment [7] was “Active”.
Regarding `NC(=O)C(=O)C(Cc1ccccc1)NC(=O)c1cccnc1-n1ccc(-c2ccc(Cl)cc2)n1` (stereo not drawn), the “Ratio Ki” value is 89 in experiment [1], more than 300 in experiment [2], 9 in experiment [3] and 6 in experiment [4]. Further, the Thiol reactivity result in experiment [5] was “Metabolite not detected”. In experiment [6] (read-out: Ki), the pKi is 7.06. Also, in experiment [7], the inhibition entry was “Active”.
With `NC(=O)C(=O)C(Cc1ccccc1)NC(=O)c1cccnc1-n1ccc(C2CC2)n1` (stereo not drawn), the “Ratio Ki” value in experiment [1] was 34; in experiment [2], 50; in experiment [3] it was 7; in experiment [4], 4. The Thiol reactivity entry in experiment [5] was “Metabolite not detected”. Further, the pKi in experiment [6] (read-out: Ki) was 7.03. Also, in experiment [7], the inhibition result was “Active”.
